Experimental data reported in ChEMBL document CHEMBL1136463, “The relationship between physicochemical properties, in vitro activity and pharmacokinetic profiles of analogues of diamine-containing efflux pump inhibitors” (Bioorg Med Chem Lett, 2003).

Tested on: not listed separately
Assay: T1/2 (half life) of compound after 2 hr iv infusion of 8.4 mg/kg in three rat
Format: ADME, organism-based
Parameters: dose 8.4 mg/kg, route intravenous
Details: in vivo

half-life	Compound
43.8 min	NC[C@@H]1CN[C@@H](C(=O)N[C@H](CCc2ccccc2)C(=O)Nc2ccc3ncccc3c2)C1

Tested on: not listed separately
Assay: Clearance (Cl) of compound after 2 h iv infusion of 8.4 mg/kg in three rat
Format: ADME, organism-based
Parameters: dose 8.4 mg/kg, route intravenous
Details: in vivo

clearance	Compound
26.7 mL/min/kg	NC[C@@H]1CN[C@@H](C(=O)N[C@H](CCc2ccccc2)C(=O)Nc2ccc3ncccc3c2)C1

Tested on: not listed separately
Assay: Steady state volume distribution (Vss) of compound after 2 hr iv infusion of 8.4 mg/kg in three rat
Format: ADME, organism-based
Parameters: dose 8.4 mg/kg, route intravenous
Details: in vivo, read-out: Vss

Vd	Compound
0.5 L/kg	NC[C@@H]1CN[C@@H](C(=O)N[C@H](CCc2ccccc2)C(=O)Nc2ccc3ncccc3c2)C1

Tested on: Rattus norvegicus
Assay: Area under curve (AUC) at a dose 1 mg/kg was determined in rat kidney
Format: ADME, organism-based
Parameters: dose 1 mg/kg
Details: in vivo
Method in brief: (§1)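 Male Sprague–Dawley rats with femoral and jugular venous catheters (5 rats), dosed alone or in cassettes of up to five compounds by 2 h constant-rate femoral vein infusion at 1 to 10 mg/kg. One rat killed at 0.25, 2, 8, 16 and 24 h after infusion start. Liver, kidney and lung homogenates assayed by HPLC/MS/MS. Tissue AUC0–24 h normalized to 1 mg/kg.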

AUC	Compound
79 mg·h/kg	NCC(=O)N1C[C@@H](N)C[C@@H]1C(=O)N[C@H](CCc1ccccc1)C(=O)Nc1cnc2ccccc2c1
100 mg·h/kg	NCC(=O)N1C[C@@H](CN)C[C@@H]1C(=O)N[C@H](CCc1ccccc1)C(=O)Nc1ccc2ncccc2c1
96 mg·h/kg	NCC(=O)N1C[C@@H](N)C[C@@H]1C(=O)N[C@H](CCc1ccccc1)C(=O)Nc1ccc2ncccc2c1

Continued, molecule first:

Compound	AUC
N[C@@H]1CN[C@@H](C(=O)N[C@H](CCc2ccccc2)C(=O)Nc2cnc3ccccc3c2)C1	25 mg·h/kg
NC[C@@H]1CN[C@@H](C(=O)N[C@H](CCc2ccccc2)C(=O)Nc2ccc3ncccc3c2)C1	56 mg·h/kg
Cc1cc2nc([C@@H](CCc3ccccc3)NC(=O)[C@H]3C[C@H](N)CN3C(=O)CN)[nH]c2cc1C	133 mg·h/kg
C[C@@H](N)C(=O)N[C@H](CCc1ccccc1)C(=O)Nc1cnc2ccccc2c1	8.5 mg·h/kg

Tested on: Rattus norvegicus
Assay: Area under curve (AUC) at a dose 1 mg/kg was determined in rat liver
Format: ADME, organism-based
Parameters: dose 1 mg/kg
Details: in vivo
Method in brief: as §1

AUC	Compound
20 mg·h/kg	NCC(=O)N1C[C@@H](N)C[C@@H]1C(=O)N[C@H](CCc1ccccc1)C(=O)Nc1cnc2ccccc2c1
26 mg·h/kg	NCC(=O)N1C[C@@H](CN)C[C@@H]1C(=O)N[C@H](CCc1ccccc1)C(=O)Nc1ccc2ncccc2c1
12 mg·h/kg	NCC(=O)N1C[C@@H](N)C[C@@H]1C(=O)N[C@H](CCc1ccccc1)C(=O)Nc1ccc2ncccc2c1

More lines, now with the values behind:

Compound	AUC
N[C@@H]1CN[C@@H](C(=O)N[C@H](CCc2ccccc2)C(=O)Nc2cnc3ccccc3c2)C1	13 mg·h/kg
NC[C@@H]1CN[C@@H](C(=O)N[C@H](CCc2ccccc2)C(=O)Nc2ccc3ncccc3c2)C1	22 mg·h/kg
Cc1cc2nc([C@@H](CCc3ccccc3)NC(=O)[C@H]3C[C@H](N)CN3C(=O)CN)[nH]c2cc1C	176 mg·h/kg
C[C@@H](N)C(=O)N[C@H](CCc1ccccc1)C(=O)Nc1cnc2ccccc2c1	5.5 mg·h/kg

Tested on: Rattus norvegicus
Assay: Area under curve (AUC) at a dose 1 mg/kg was determined in rat lung
Format: ADME, organism-based
Parameters: dose 1 mg/kg
Details: in vivo
Method in brief: as §1

AUC	Compound
3 mg·h/kg	NCC(=O)N1C[C@@H](N)C[C@@H]1C(=O)N[C@H](CCc1ccccc1)C(=O)Nc1cnc2ccccc2c1
4 mg·h/kg	NCC(=O)N1C[C@@H](CN)C[C@@H]1C(=O)N[C@H](CCc1ccccc1)C(=O)Nc1ccc2ncccc2c1
4 mg·h/kg	NCC(=O)N1C[C@@H](N)C[C@@H]1C(=O)N[C@H](CCc1ccccc1)C(=O)Nc1ccc2ncccc2c1

The remaining lines, values behind:

Compound	AUC
N[C@@H]1CN[C@@H](C(=O)N[C@H](CCc2ccccc2)C(=O)Nc2cnc3ccccc3c2)C1	14 mg·h/kg
NC[C@@H]1CN[C@@H](C(=O)N[C@H](CCc2ccccc2)C(=O)Nc2ccc3ncccc3c2)C1	15 mg·h/kg
Cc1cc2nc([C@@H](CCc3ccccc3)NC(=O)[C@H]3C[C@H](N)CN3C(=O)CN)[nH]c2cc1C	5 mg·h/kg

Tested on: not listed separately
Assay: Ionization constant (pKa1) of compound was determined
Format: physicochemical
Details: read-out: pKa1

pKa	Compound
8.2	NCC(=O)N1CCNCC1C(=O)N[C@H](CCc1ccccc1)C(=O)Nc1cnc2ccccc2c1 (stereo partly drawn)
8.1	NCC(=O)N1C[C@@H](N)C[C@@H]1C(=O)N[C@H](CCc1ccccc1)C(=O)Nc1cnc2ccccc2c1
9	NCC(=O)N1C[C@@H](CN)C[C@@H]1C(=O)N[C@H](CCc1ccccc1)C(=O)Nc1ccc2ncccc2c1
8.2	NCC(=O)N1C[C@@H](N)C[C@@H]1C(=O)N[C@H](CCc1ccccc1)C(=O)Nc1ccc2ncccc2c1

The next lines start with the molecule.

Compound	pKa
N[C@@H]1CN[C@@H](CC(=O)N[C@H](CCc2ccccc2)C(=O)Nc2cnc3ccccc3c2)C1	9.3
N[C@@H]1CN[C@@H](C(=O)N[C@H](CCc2ccccc2)C(=O)Nc2cnc3ccccc3c2)C1	8.8
NC[C@@H]1CN[C@@H](C(=O)N[C@H](CCc2ccccc2)C(=O)Nc2cnc3ccccc3c2)C1	9.6
NC[C@@H]1CN[C@@H](C(=O)N[C@H](CCc2ccccc2)C(=O)Nc2ccc3ncccc3c2)C1	9.6
NCC(=O)N1CCNC(C(=O)N[C@H](CCc2ccccc2)C(=O)Nc2cnc3ccccc3c2)C1 (stereo partly drawn)	8.5

Tested on: not listed separately
Assay: Ionization constant (pKa2) of compound was determined
Format: physicochemical
Details: read-out: pKa2

pKa	Compound
6.3	NCC(=O)N1CCNCC1C(=O)N[C@H](CCc1ccccc1)C(=O)Nc1cnc2ccccc2c1 (stereo partly drawn)
7.1	NCC(=O)N1C[C@@H](N)C[C@@H]1C(=O)N[C@H](CCc1ccccc1)C(=O)Nc1cnc2ccccc2c1
7.7	NCC(=O)N1C[C@@H](CN)C[C@@H]1C(=O)N[C@H](CCc1ccccc1)C(=O)Nc1ccc2ncccc2c1
7.2	NCC(=O)N1C[C@@H](N)C[C@@H]1C(=O)N[C@H](CCc1ccccc1)C(=O)Nc1ccc2ncccc2c1

More lines, now with the values behind:

Compound	pKa
N[C@@H]1CN[C@@H](CC(=O)N[C@H](CCc2ccccc2)C(=O)Nc2cnc3ccccc3c2)C1	6.3
N[C@@H]1CN[C@@H](C(=O)N[C@H](CCc2ccccc2)C(=O)Nc2cnc3ccccc3c2)C1	5.2
NC[C@@H]1CN[C@@H](C(=O)N[C@H](CCc2ccccc2)C(=O)Nc2cnc3ccccc3c2)C1	6.8
NC[C@@H]1CN[C@@H](C(=O)N[C@H](CCc2ccccc2)C(=O)Nc2ccc3ncccc3c2)C1	6.9
NCC(=O)N1CCNC(C(=O)N[C@H](CCc2ccccc2)C(=O)Nc2cnc3ccccc3c2)C1 (stereo partly drawn)	5.4

Tested on: not listed separately
Assay: Partition coefficient (logP)
Format: physicochemical
Details: octanol/water

logP	Compound
1.8	NCC(=O)N1C[C@@H](N)C[C@@H]1C(=O)N[C@H](CCc1ccccc1)C(=O)Nc1cnc2ccccc2c1
1.2	NCC(=O)N1C[C@@H](CN)C[C@@H]1C(=O)N[C@H](CCc1ccccc1)C(=O)Nc1ccc2ncccc2c1
1.4	NCC(=O)N1C[C@@H](N)C[C@@H]1C(=O)N[C@H](CCc1ccccc1)C(=O)Nc1ccc2ncccc2c1

The remaining lines, values behind:

Compound	logP
N[C@@H]1CN[C@@H](C(=O)N[C@H](CCc2ccccc2)C(=O)Nc2cnc3ccccc3c2)C1	2.3
NC[C@@H]1CN[C@@H](C(=O)N[C@H](CCc2ccccc2)C(=O)Nc2ccc3ncccc3c2)C1	2.3
Cc1cc2nc([C@@H](CCc3ccccc3)NC(=O)[C@H]3C[C@H](N)CN3C(=O)CN)[nH]c2cc1C	2.8

Tested on: not listed separately
Assay: Partition coefficient (logD)
Format: physicochemical
Details: octanol/water

logD	Compound
0.9	NCC(=O)N1C[C@@H](N)C[C@@H]1C(=O)N[C@H](CCc1ccccc1)C(=O)Nc1cnc2ccccc2c1
-0.5	NCC(=O)N1C[C@@H](CN)C[C@@H]1C(=O)N[C@H](CCc1ccccc1)C(=O)Nc1ccc2ncccc2c1
0.5	NCC(=O)N1C[C@@H](N)C[C@@H]1C(=O)N[C@H](CCc1ccccc1)C(=O)Nc1ccc2ncccc2c1

Second part, the molecule before the results:

Compound	logD
N[C@@H]1CN[C@@H](C(=O)N[C@H](CCc2ccccc2)C(=O)Nc2cnc3ccccc3c2)C1	1.1
NC[C@@H]1CN[C@@H](C(=O)N[C@H](CCc2ccccc2)C(=O)Nc2ccc3ncccc3c2)C1	0.5
Cc1cc2nc([C@@H](CCc3ccccc3)NC(=O)[C@H]3C[C@H](N)CN3C(=O)CN)[nH]c2cc1C	1.9

Tested on: Pseudomonas aeruginosa
Assay: Minimum potentiation concentration required to reduce (potentiate) the activity of antibacterial drug-levofloxacin for Pseudomonas aeruginosa by n-fold in the absence of horse serum
Format: functional
Details: not given

Compound	MPC
NCC(=O)N1CCNCC1C(=O)N[C@H](CCc1ccccc1)C(=O)Nc1cnc2ccccc2c1 (stereo partly drawn)	20 µg/mL
NCC(=O)N1C[C@@H](N)C[C@@H]1C(=O)N[C@H](CCc1ccccc1)C(=O)Nc1cnc2ccccc2c1	10 µg/mL
N[C@@H]1CN[C@@H](CC(=O)N[C@H](CCc2ccccc2)C(=O)Nc2cnc3ccccc3c2)C1	5 µg/mL
N[C@@H]1CN[C@@H](C(=O)N[C@H](CCc2ccccc2)C(=O)Nc2cnc3ccccc3c2)C1	>40 µg/mL
NC[C@@H]1CN[C@@H](C(=O)N[C@H](CCc2ccccc2)C(=O)Nc2cnc3ccccc3c2)C1	5 µg/mL
NC[C@@H]1CN[C@@H](C(=O)N[C@H](CCc2ccccc2)C(=O)Nc2ccc3ncccc3c2)C1	10 µg/mL
NCC(=O)N1C[C@@H](CN)C[C@@H]1C(=O)N[C@H](CCc1ccccc1)C(=O)Nc1ccc2ncccc2c1	10 µg/mL
NCC(=O)N1C[C@@H](N)C[C@@H]1C(=O)N[C@H](CCc1ccccc1)C(=O)Nc1ccc2ncccc2c1	20 µg/mL
NCC(=O)N1CCNC(C(=O)N[C@H](CCc2ccccc2)C(=O)Nc2cnc3ccccc3c2)C1 (stereo partly drawn)	>40 µg/mL
Cc1cc2nc([C@@H](CCc3ccccc3)NC(=O)[C@H]3C[C@H](N)CN3C(=O)CN)[nH]c2cc1C	5 µg/mL
